Laboratory results reported in paper PMC7226180 (Cancer Science, 2020).
Where two headings read alike, the source gives them in different places. Marks after values point to notes of the source that are not given here.

Legend:
[1] = molecular target: CDK3 (Homo sapiens, UniProt Q00526); experiment: Enzymatic profiling, LANCE Ultra assay; type: biochemical
[2] = system: MCF‐7; experiment: cells; type: cell-based; details: Homo sapiens, MCF7, 144 h, read-out: Proliferation inhibition IC50 (mean ± SD)
[3] = system: MCF‐7/ARO; experiment: cells; type: cell-based; details: 144 h, read-out: Proliferation inhibition IC50 (mean ± SD)
[4] = system: T‐47D; experiment: cells; type: cell-based; details: Homo sapiens, T47D, 144 h, read-out: Proliferation inhibition IC50 (mean ± SD)
[5] = system: ES‐2; experiment: cells; type: cell-based; details: Homo sapiens, ES-2, 144 h, read-out: Proliferation inhibition IC50 (mean ± SD)
[6] = system: SW620; experiment: cells; type: cell-based; details: Homo sapiens, SW-620, 144 h, read-out: Proliferation inhibition IC50 (mean ± SD)
[7] = system: A549; experiment: cells; type: cell-based; details: Homo sapiens, A549, 144 h, read-out: Proliferation inhibition IC50 (mean ± SD)
[8] = system: Calu‐3; experiment: cells; type: cell-based; details: Homo sapiens, Calu-3, 144 h, read-out: Proliferation inhibition IC50 (mean ± SD)
[9] = system: LN‐18; experiment: cells; type: cell-based; details: Homo sapiens, LN-18, 144 h, read-out: Proliferation inhibition IC50 (mean ± SD)
[10] = system: MV‐4‐11; experiment: cells; type: cell-based; details: Homo sapiens, MV4-11, 144 h, read-out: Proliferation inhibition IC50 (mean ± SD)
[11] = system: HepG2; experiment: cells; type: cell-based; details: Homo sapiens, HepG2, 144 h, read-out: Proliferation inhibition IC50 (mean ± SD)
[12] = system: MCF‐7 xenograft; experiment: MCF‐7 s.c. human tumor xenograft; type: in vivo, BALB/c nude mice; details: 50 mg/kg; for TGI: MCF‐7 s.c. xenograft, i.g., QD 21 d; for Mean tumor size: MCF‐7 xenograft, day 20 (vehicle 703 mm^3)
[13] = system: MCF‐7/ARO xenograft; experiment: MCF‐7/ARO s.c. human tumor xenograft, single agents; type: in vivo, BALB/c nude mice; details: MCF‐7/ARO s.c. xenograft, i.g., QD 21 d, 150 mg/kg
[14] = system: Colo‐205 xenograft; experiment: Colo‐205 s.c. human tumor xenograft; type: in vivo, BALB/c nude mice; details: Colo‐205 s.c. xenograft, i.g., QD 14 d, 50 mg/kg
[15] = system: MV4‐11 xenograft; experiment: MV4‐11 s.c. human tumor xenograft; type: in vivo, BALB/c nude mice; details: MV4‐11 s.c. xenograft, i.g., QD 20 d, 50 mg/kg
[16] = system: U87‐MG xenograft; experiment: U87‐MG s.c. human tumor xenograft; type: in vivo, BALB/c nude mice; details: i.g., QD 18 d, 50 mg/kg
[17] = system: U87‐MG‐Luc human glioblastoma; experiment: U87‐MG‐Luc human glioblastoma orthotopic model; type: in vivo, female BALB/c nude mice; details: for Median survival time (mean ± SEM): 75 mg/kg (vehicle 30 ± 1 d); for Increase life span: 75 mg/kg, compared with vehicle
Method in brief: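 Female BALB/c nude mice, 6–8 weeks old, received 3 × 10⁵ U87-MG-Luc cells with 20% Matrigel. Cells were injected slowly into a skull hole about 2 mm right of the anterior fontanel and 1 mm ahead of the coronal. On day 8, mice were randomized by bioluminescence and dosed orally once daily. Survival was followed by Kaplan–Meier; life-span increase is relative to vehicle, with P by comparison to vehicle.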

[18] = in vivo; parameters: species or system female BALB/c nude mice
[19] = system: Rb^Ser780 phosphorylation in MCF‐7 cells; experiment: Western blot of Rb, p‐Rb Ser780 and cyclin D1; type: cell-based; details: MCF‐7, 24 h; for Rb^Ser780 phosphorylation and total Rb protein levels: dose‐dependent
Method in brief: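 MCF-7 cells were treated with a range of test compound concentrations for 24 h, then lysed in buffer containing phosphatase inhibitors. Lysates were separated, transferred and probed for Rb, p-Rb Ser780 and cyclin D, with β-tubulin or β-actin as loading controls. Bands were detected by HRP luminol chemiluminescence.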

[20] = system: MCF‐7 cells; experiment: Senescence assay; type: cell-based; details: MCF‐7, 12‐day exposure, dose‐dependent
Method in brief: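 MCF-7 cells grown at 37°C, 5% CO₂ in DMEM or RPMI-1640 with 10% FBS. Seeded in 6-well plates and exposed to the test compound at the indicated concentrations, or vehicle, for 12 days. Then stained with SA-β-galactosidase staining solution following the kit instructions. Stocks were 10 mmol/L in DMSO.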

[21] = system: breast cancer; details: cited from earlier work
[22] = system: ER/progesterone receptor+/HER2− advanced breast cancer; details: women, LY2835219 plus anastrozole or letrozole; cited from earlier work
[23] = system: ER+ metastatic breast cancer; details: patients, cited from earlier work
[24] = system: recurrent Rb‐positive glioblastoma; details: adult patients, phase II trial; cited from earlier work
[25] = female, BALB/c nude, mouse, in vivo, 75 mg/kg

CDK3, sequence (Q00526 whole entry): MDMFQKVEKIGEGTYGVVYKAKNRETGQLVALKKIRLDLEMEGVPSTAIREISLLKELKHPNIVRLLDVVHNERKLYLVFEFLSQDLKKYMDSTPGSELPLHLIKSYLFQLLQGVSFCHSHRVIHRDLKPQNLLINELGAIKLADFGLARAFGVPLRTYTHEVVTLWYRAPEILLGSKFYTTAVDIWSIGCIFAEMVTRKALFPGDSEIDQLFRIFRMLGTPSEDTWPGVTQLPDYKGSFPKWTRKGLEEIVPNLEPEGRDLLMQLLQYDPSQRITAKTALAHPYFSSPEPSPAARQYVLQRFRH
CDK3, sequence (P24864 whole entry, further chain): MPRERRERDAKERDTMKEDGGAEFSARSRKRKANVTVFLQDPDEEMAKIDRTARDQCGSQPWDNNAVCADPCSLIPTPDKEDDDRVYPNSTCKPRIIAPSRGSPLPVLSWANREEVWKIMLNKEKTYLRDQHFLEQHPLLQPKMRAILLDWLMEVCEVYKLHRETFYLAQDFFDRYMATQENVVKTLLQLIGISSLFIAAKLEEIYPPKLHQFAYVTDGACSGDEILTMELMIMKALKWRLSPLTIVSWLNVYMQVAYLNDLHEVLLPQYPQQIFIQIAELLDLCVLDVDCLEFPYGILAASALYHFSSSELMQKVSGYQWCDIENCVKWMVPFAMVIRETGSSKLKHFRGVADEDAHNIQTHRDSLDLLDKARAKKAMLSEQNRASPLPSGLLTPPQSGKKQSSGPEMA

Work on `CCN1CCN(Cc2ccc(Nc3ncc(F)c(-c4cc(F)c5nc(C)n(C(C)C)c5c4)n3)nc2)CC1` [LY2835219, abemaciclib] yielded an IC50 [1] of 0.482 µM, an IC50 [2] of 0.218 ± 0.0087 µM and an IC50 [3] of 0.327 ± 0.0438 µM. The IC50 [4] was 0.672 ± 0.119 µM, the IC50 [5] was 0.0278 ± 0.0103 µM and the IC50 [6] was 0.283 ± 0.0427 µM. For the same molecule, the IC50 [7] was 0.264 ± 0.0284 µM, the IC50 [8] was 1.01 ± 0.03 µM and the IC50 [9] was 0.244 ± 0.003 µM. It also gave an IC50 [10] of 0.0798 ± 0.0353 µM, an IC50 [11] of 0.0823 ± 0.0204 µM and a TGI [12] of 114%. The Mean tumor size [12] was 94 mm^3, the TGI [13] was 67^** % and the TGI [14] was 82^** %. The TGI [15] was 54^**, # %, the TGI [16] was 131^**,## % and the “Median survival time (mean ± SEM)” value [17] was 42 ± 2 days. The Increase life span [17] was 40.00%, the “Levels in the plasma and brain compared with SPH3643” value ([18]; 24 hours after the final dose) was “markedly lower” and the Kp at 1.5 h [18, 25] was 0.26 ± 0.13. For the same molecule, the Kp at 24 h [18, 25] was 0.27 ± 0.08, the “Expression of cyclin D1” value [19] was “without significantly altering” and the “Rb^Ser780 phosphorylation and total Rb protein levels” value [19] was “significant decrease”. The “Cell senescence (SA‐β‐gal staining)” value [20] was “could induce cell senescence”, the PFS ([21]; LY2835219 plus fulvestrant) was 16.4 months and the “Objective response rate and PFS” value [22] was “significantly improved”.
For `N#Cc1ccc(C(c2ccc(C#N)cc2)n2cncn2)cc1` [Letrozole, letrozole], the “Disease‐free survival” value ([23]; letrozole single‐agent treatment) is given as 10.2 months.
For `CC(=O)c1c(C)c2cnc(Nc3ccc(N4CCNCC4)cn3)nc2n(C2CCCC2)c1=O` [Palbociclib, palbociclib], the IC50 [3] was 0.374 ± 0.0487 µM, the IC50 [4] was 1.12 ± 0.686 µM and the IC50 [5] was 0.0534 ± 0.0013 µM. For the same molecule, the IC50 [6] was 0.268 ± 0.0368 µM, the IC50 [7] was 0.795 ± 0.0345 µM and the IC50 [8] was over 10 µM. For the same molecule, the IC50 [9] was 0.113 ± 0.0256 µM, the IC50 [10] was 0.0431 ± 0.0095 µM and the IC50 [11] was 0.0606 ± 0.009 µM. For the same molecule, the TGI [12] was 84%, the Mean tumor size [12] was 256 mm^3 and the TGI [13] was 67^** %. For the same molecule, the TGI [14] was 93^** %, the TGI [15] was 68^** % and the TGI [16] was 96^** %. For the same molecule, the “Median survival time (mean ± SEM)” value [17] was 35 ± 10 days, the Increase life span [17] was 16.67% and the “Expression of cyclin D1” value [19] was “without significantly altering”. The “Rb^Ser780 phosphorylation and total Rb protein levels” value [19] was “significant decrease”, the “Cell senescence (SA‐β‐gal staining)” value [20] was “could induce cell senescence” and the “Disease‐free survival” value ([23]; palbociclib together with letrozole) was 20.2 months. The “Single‐agent efficacy” value [24] was “failed to achieve”.
For `C[C@]12CC[C@@H]3c4ccc(O)cc4C[C@@H](CCCCCCCCC[S+]([O-])CCCC(F)(F)C(F)(F)F)[C@H]3[C@@H]1CC[C@@H]2O` (stereo partly drawn) [fulvestrant], the PFS ([21]; fulvestrant alone) is listed as 9.3 months.
